In ChEMBL document CHEMBL1138267, “Identification of phosphinate dipeptide analog inhibitors directed against the Plasmodium falciparum M17 leucine aminopeptidase as lead antimalarial compounds” (J Med Chem, 2007):

Tests used:
Plasmodium falciparum [1] = assay: Antimalarial activity after 48 hrs against drug-sensitive Plasmodium falciparum 3D7 by [3H]hypoxanthine uptake; type: functional, organism-based
[2] = Inhibition of Plasmodium falciparum recombinant M17 LAP
How it was run: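 His-tagged PfLAP expressed in baculovirus-infected Sf9 cells and Ni-agarose purified. The enzyme was Co2+-activated (1 mM CoCl2, 50 mM Tris-HCl pH 8.0, 20 min) and H-Leu-NHMec hydrolysis was read at ex 370/em 460 nm, 37 °C. Ki came from Dixon plots of initial rates (26 nM enzyme, 2.5–100 µM substrate, 2.44–78.13 nM inhibitor). For time-dependent binding, Ki* came from steady-state progress curves (2 µM substrate, 19.53–312.5 nM).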

Plasmodium falciparum [3] = assay: Antimalarial activity after 48 hrs against Plasmodium falciparum D10 by [3H]hypoxanthine uptake; type: functional, organism-based
Plasmodium falciparum [4] = assay: Antimalarial activity after 48 hrs against multidrug-resistant Plasmodium falciparum Dd2 by [3H]hypoxanthine uptake; type: functional, organism-based
Mus musculus [5] = assay: Toxicity in Plasmodium chabaudi chabaudi infected C57BL/6J mice (Mus musculus) at 0.1 mg, intraperitoneally twice daily after 4 days; type: organism-based; conditions: in vivo, ip, 96 h
Plasmodium chabaudi [6] = assay: Antimalarial activity against Plasmodium chabaudi chabaudi in C57BL/6J mice (Mus musculus) assessed as parasitemia on day 11 at 2 mg, intraperitoneally twice daily for 7 days; type: functional
Mus musculus [7] = assay: Toxicity in Plasmodium chabaudi chabaudi infected C57BL/6J mice (Mus musculus) at 2 mg, intraperitoneally twice daily after 7 days; type: organism-based; conditions: in vivo, ip, 168 h
Plasmodium chabaudi [8] = assay: Antimalarial activity against Plasmodium chabaudi chabaudi in C57BL/6J mice (Mus musculus) assessed as reduction of parasitemia on day 11 at 2 mg, intraperitoneally twice daily for 7 days relative to control; type: functional; parameters: scale not given: the % may be the effect or the level left
Plasmodium chabaudi [9] = assay: Antimalarial activity against Plasmodium chabaudi chabaudi in C57BL/6J mice (Mus musculus) assessed as parasitemia on day 8 at 2 mg, intraperitoneally twice daily for 7 days; type: functional
Plasmodium chabaudi [10] = assay: Antimalarial activity against Plasmodium chabaudi chabaudi in C57BL/6J mice (Mus musculus) assessed as parasitemia on day 14 at 0.1 mg, intraperitoneally for 4 days; type: functional

Compound	IC50 (Plasmodium falciparum [1]) [µM]	Ki [2] [µM]	IC50 (Plasmodium falciparum [3]) [µM]	IC50 (Plasmodium falciparum [4]) [µM]	Activity (Mus musculus [5])	Activity (Plasmodium chabaudi [6]) [%]	Activity (Mus musculus [7])	Activity (Plasmodium chabaudi [8]) [%]	Activity (Plasmodium chabaudi [9]) [%]	Activity (Plasmodium chabaudi [10]) [%]
CC(C)C[C@H](CP(=O)(O)[C@H](N)CC(C)C)C(=O)O	> 100	0.0973	> 100	> 100	–	–	–	–	–	–
N[C@H](CCc1ccccc1)P(=O)(O)C[C@@H](Cc1ccccc1)C(=O)O	24	0.0132	46	20	Non-toxic	3.6	Non-toxic	92	–	–
N[C@H](CCc1ccccc1)P(=O)(O)C[C@@H](Cc1ccc(O)cc1)C(=O)O	19	0.0104	47	13	–	–	–	–	–	–
N[C@H](CCc1ccccc1)P(=O)(O)CCC(=O)O	> 100	0.525	> 100	> 100	–	–	–	–	–	–
CC(C)C[C@H](NC(=O)[C@@H](O)[C@H](N)Cc1ccccc1)C(=O)O.Cl [BESTATIN HYDROCHLORIDE]	8	0.025	11	12	Non-toxic	–	Non-toxic	–	29.7	–
CCN(CC)CCCC(C)Nc1ccnc2cc(Cl)ccc12 (stereo not given) [CHLOROQUINE]	–	–	–	–	Non-toxic	–	Non-toxic	–	–	6.9
